Assay results: ChEMBL document CHEMBL4406847, “Tryptoline-based benzothiazoles re-sensitize MRSA to β-lactam antibiotics” (Bioorg Med Chem, 2019)

Experiments:
Staphylococcus aureus [1] = assay: Potentiation of cefuroxime induced antibacterial activity against methicillin resistant Staphylococcus aureus NR-46411 assessed as minimum resensitizing concentration after 18 hrs by broth microdilution method; format: functional; settings: NR-46411, 18 h, read-out: MEC
Procedure, shortened: (§1)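 Compound titrated with cefuroxime, using the same method as the cefazolin MRC; MRC is the lowest compound concentration preventing overnight growth, in μg/mL.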

Staphylococcus aureus [2] = assay: Potentiation of cefazolin induced antibacterial activity against methicillin resistant Staphylococcus aureus NR-46411 assessed as minimum resensitizing concentration after 18 hrs by broth microdilution method; format: functional; settings: NR-46411, 18 h, read-out: MEC
Procedure, shortened: (§2)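 Compound titrated in the presence of cefazolin at its CLSI breakpoint (8 μg/mL); MRC is the compound concentration at which no overnight growth occurs, in μg/mL; confirmed in triplicate.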

Staphylococcus aureus [3] = assay: Potentiation of cefazolin induced antibacterial activity against methicillin resistant Staphylococcus aureus ATCC BAA-44 assessed as minimum resensitizing concentration after 18 hrs by broth microdilution method; format: functional; settings: ATCC BAA-44, 18 h, read-out: MEC; procedure, shortened: as §2
Staphylococcus aureus [4] = assay: Potentiation of cefuroxime induced antibacterial activity against methicillin resistant Staphylococcus aureus NRS384 assessed as minimum resensitizing concentration after 18 hrs by broth microdilution method; format: functional; settings: NRS384, 18 h, read-out: MEC; procedure, shortened: as §1
Staphylococcus aureus [5] = assay: Potentiation of cefuroxime induced antibacterial activity against Staphylococcus aureus ATCC BAA-1683 assessed as minimum resensitizing concentration after 18 hrs by broth microdilution method; format: functional; settings: ATCC BAA-1683, 18 h, read-out: MEC
Procedure, shortened: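 MRSA BAA-1683 grown overnight with cefuroxime plus varying analogue, method as for cefazolin MRC (antibiotic at CLSI breakpoint); MRC = analogue concentration giving no overnight growth; confirmed in triplicate.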

Staphylococcus aureus [6] = assay: Potentiation of cefuroxime induced antibacterial activity against methicillin resistant Staphylococcus aureus ATCC BAA-1764 assessed as minimum resensitizing concentration after 18 hrs by broth microdilution method; format: functional; settings: ATCC BAA-1764, 18 h, read-out: MEC; procedure, shortened: as §1
Staphylococcus aureus [7] = assay: Potentiation of cefazolin induced antibacterial activity against methicillin resistant Staphylococcus aureus ATCC BAA-1764 assessed as minimum resensitizing concentration after 18 hrs by broth microdilution method; format: functional; settings: ATCC BAA-1764, 18 h, read-out: MEC; procedure, shortened: as §2
Staphylococcus aureus [8] = assay: Potentiation of cefazolin induced antibacterial activity against Staphylococcus aureus ATCC BAA-1683 assessed as minimum resensitizing concentration after 18 hrs by broth microdilution method; format: functional; settings: ATCC BAA-1683, 18 h, read-out: MEC
Procedure, shortened: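 MRSA BAA-1683 grown overnight with cefazolin held at its CLSI breakpoint, 8 μg/mL, plus varying analogue; MRC = analogue concentration giving no overnight growth; confirmed in triplicate.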

[9] = Cytotoxicity against human HeLa cells assessed as cell growth inhibition measured after 24 hrs by Celltiter Glo luminescent assay; format: cell-based; settings: HeLa cells
Staphylococcus aureus [10] = assay: Potentiation of cefazolin induced antibacterial activity against methicillin resistant Staphylococcus aureus NRS100 assessed as minimum resensitizing concentration after 18 hrs by broth microdilution method; format: functional; settings: NRS100, 18 h, read-out: MEC; procedure, shortened: as §2
Staphylococcus aureus [11] = assay: Potentiation of cefuroxime mediated antibacterial activity against methicillin resistant Staphylococcus aureus NRS100 assessed as minimum resensitizing concentration after 18 hrs by broth microdilution method; format: functional; settings: NRS100, 18 h, read-out: MEC; procedure, shortened: as §1
Staphylococcus aureus [12] = assay: Antibacterial activity against methicillin resistant Staphylococcus aureus ATCC BAA-1764 after 18 hrs by broth microdilution method; format: functional; settings: ATCC BAA-1764, 18 h
Procedure, shortened: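 Compound alone, MIC by standard CLSI broth microdilution; lowest concentration with no growth, reported in μg/mL; confirmed in triplicate.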

Staphylococcus aureus [13] = assay: Potentiation of cefazolin induced antibacterial activity against methicillin resistant Staphylococcus aureus NRS384 assessed as minimum resensitizing concentration after 18 hrs by broth microdilution method; format: functional; settings: NRS384, 18 h, read-out: MEC; procedure, shortened: as §2

Q: Which results are given for `Nc1cc(Cl)c2nc(N3CCc4c([nH]c5ccc(Cl)cc45)C3)sc2c1`?
A: minimal effective concentration (Staphylococcus aureus [1]): < 0.25 µg/mL; minimal effective concentration (Staphylococcus aureus [2]): 0.5 µg/mL; minimal effective concentration (Staphylococcus aureus [3]): 2 µg/mL; minimal effective concentration (Staphylococcus aureus [4]): 4 µg/mL; minimal effective concentration (Staphylococcus aureus [5]): 8 µg/mL; minimal effective concentration (Staphylococcus aureus [6]): 32 µg/mL; minimal effective concentration (Staphylococcus aureus [7]): 0.5 µg/mL; minimal effective concentration (Staphylococcus aureus [8]): 1 µg/mL; GI50 at 24 h [9]: > 100 µg/mL; minimal effective concentration (Staphylococcus aureus [10]): 4 µg/mL; minimal effective concentration (Staphylococcus aureus [11]): 4 µg/mL; MIC (Staphylococcus aureus [12]): > 32 µg/mL; minimal effective concentration (Staphylococcus aureus [13]): 4 µg/mL
